Data on nine compounds can be found in article PMC9417066 (Nanoscale Advances, 2021).

The nature of data set [1]: Solubility in pure water at room temperature. It counts as physicochemical. The note with it: for solubility: water; for Soluble or not at R.T.: room temperature.
Data set [2] in a line: Storage modulus / gel forming of peptide gel with PBS. It counts as physicochemical.
The subject of data set [3] is gastric or colon submucosal layer. The data set can be described thus: Mucosal elevation by submucosal injection. It counts as in vivo. To be noted: 0.5 ml of 1% w/v PRVDP9 or 10 mg ml^-1 sodium hyaluronate, rabbit, 30 min.
Data set [4] in a line: TEM of peptide hydrogel. It counts as physicochemical. To be noted: 6 mg ml^-1 peptide, hydrogel with PBS, 1% phosphotungstic acid stain. The method, boiled down: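 Peptide was dissolved in pure water at 6 mg ml−1, then 10× PBS was added to give at most 1× PBS. The resulting hydrogel was dropped onto a copper grid and the excess blotted with filter paper. It was negatively stained with 1% phosphotungstic acid for 15 s, air-dried and imaged by transmission electron microscopy.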

The term solubility denotes the dissolved amount per volume that the medium holds. `CC(=O)N[C@@H](CCCNC(=N)N)C(=O)N[C@@H](C)C(=O)N[C@@H](CC(=O)O)C(=O)N[C@@H](C)C(=O)N[C@@H](CCCNC(=N)N)C(=O)N[C@@H](C)C(=O)N[C@@H](CC(=O)O)C(=O)N[C@@H](C)C(=O)N[C@@H](CCCNC(=N)N)C(=O)N[C@@H](C)C(=O)N[C@@H](CC(=O)O)C(=O)N[C@@H](C)C(=O)N[C@@H](CCCNC(=N)N)C(=O)N[C@@H](C)C(=O)N[C@@H](CC(=O)O)C(=O)N[C@@H](C)C(N)=O` [RADA16, AC-RADARADARADARADA-NH2, reference compound] showed a solubility in data set [1] of less than 30 mg/mL. Further, in data set [2] (peptide solution, without triggering), the “Concentration of peptide solution at which it self-assembled into a gel” value is on record as 3 % w/v.
On to “Ac-PKIEIKIEP-NH2 [PKIEP9, AC-PKIEIKIEP-amide]”, for which the “Soluble or not at R.T.” value in data set [1] (0.5% w/v) and in data set [1] (1% w/v) was “Yes” in each case. Moreover, the Gel forming entry in data set [2] (0.5% w/v peptide) and in data set [2] (1% w/v peptide) was “No” throughout.
Take “Ac-PKLDLKLDP-NH2 [PKLDP9, AC-PKLDLKLDP-amide]”: the “Soluble or not at R.T.” value in data set [1] (1% w/v) and in data set [1] (2% w/v) was “Yes” in each case. In addition, the Gel forming entry in data set [2] (1% w/v peptide) and in data set [2] (2% w/v peptide) was “No” each time.
“Ac-PKVEVKVEP-NH2 [PKVEP9, AC-PKVEVKVEP-amide]”: the “Soluble or not at R.T.” value in data set [1] (1% w/v) and in data set [1] (2% w/v) was “Yes” throughout. In addition, in data set [1], the solubility is no less than 40 mg/mL. The Gel forming entry in data set [2] (1% w/v peptide) and in data set [2] (2% w/v peptide) was “Yes” throughout.
As for “Ac-PRIDIRIDP-NH2 [PRIDP9, AC-PRIDIRIDP-amide]”, the “Soluble or not at R.T.” value in data set [1] (1% w/v) and in data set [1] (2% w/v) was “Yes” throughout. For the same compound, the Gel forming result in data set [2] (1% w/v peptide) and in data set [2] (2% w/v peptide) was “No” throughout.
“Ac-PRVDVRVDP-NH2 [PRVDP9, AC-PRVDVRVDP-NH2]”: the “Solubility (comparison, in words)” value in data set [1] is “superior solubility as compared with PRVD9”. For the same compound, the “Soluble or not at R.T.” value in data set [1] (1% w/v) and in data set [1] (2% w/v) was “Yes” in each case. The solubility in data set [1] was no less than 40 mg/mL. Moreover, the Gel forming entry in data set [2] (1% w/v peptide) and in data set [2] (2% w/v peptide) was “Yes” in each case. Besides, the “Gel forming when mixed with PBS (vial turned upside down)” value in data set [2] (1%, 2%, 3% w/v in pure water, 10× PBS added to not exceed 1×, stand 10 seconds) was “good gel-forming ability”. Besides, the “Storage modulus of peptide gel (in words)” value in data set [2] (3% w/v peptide, gel with PBS, recorded at 1 Hz) was “almost equivalent to that of 2.5% w/v RADA”. For the same compound, in data set [3], the “HE staining of colonic mucosa after submucosal injection” value was “showed a bulge, and the cavity was evenly filled with red-stained self-assembling peptides”. In addition, in data set [4], the “Nanostructure by TEM” value is reported as “formed a dense nanofiber scaffold”.
For the compound “Ac-PRVEVRVEP-NH2 [PRVEP9, Ac-PRVEVRVEP-amide]”, the “Soluble or not at R.T.” value in data set [1] (0.5% w/v) and in data set [1] (1% w/v) was “No” in each case.
With “Ac-RVDVRVDV-NH2 [RVDV8, AC-RVDVRVDV-NH2]”, in data set [1], the solubility was less than 30 mg/mL.
“Ac-VRVDVRVDV-NH2 [VRVDV9, AC-VRVDVRVDV-NH2]” gave a solubility in data set [1] of less than 30 mg/mL.
